The source made the active and inactive calls. The calls are words filed in the database; no cut-off is given here.

Data set [1] has as its system Plasmodium falciparum. The experiment in a line: Antimalarial activity against Plasmodium falciparum D10 by parasite lactate dehydrogenase assay. In kind it is functional, organism-based.
Data set [2] relates to Plasmodium falciparum. The experiment in a line: Antimalarial activity against Plasmodium falciparum W2 by parasite lactate dehydrogenase assay. In kind it is functional, organism-based.
For data set [3], the target named is T1, Chloroquine resistance transporter (Plasmodium falciparum) (UniProt Q9N623).
T1 sequence (whole entry): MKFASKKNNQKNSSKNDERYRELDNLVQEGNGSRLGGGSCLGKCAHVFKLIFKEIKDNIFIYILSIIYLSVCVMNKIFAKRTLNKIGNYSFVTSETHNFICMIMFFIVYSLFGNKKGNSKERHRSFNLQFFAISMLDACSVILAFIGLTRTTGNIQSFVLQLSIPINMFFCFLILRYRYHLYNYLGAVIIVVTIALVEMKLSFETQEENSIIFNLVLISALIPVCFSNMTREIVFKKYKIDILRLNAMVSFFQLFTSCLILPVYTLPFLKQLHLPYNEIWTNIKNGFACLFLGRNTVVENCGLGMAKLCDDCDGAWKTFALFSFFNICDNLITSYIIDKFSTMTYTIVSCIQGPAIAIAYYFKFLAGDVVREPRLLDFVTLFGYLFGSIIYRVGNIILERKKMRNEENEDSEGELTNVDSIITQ
The experiment in a line: Inhibition of Plasmodium falciparum Dd2 CRT expressed in Xenopus laevis oocyte assessed as inhibition of [3H]-CQ transport at 100 uM incubated for 1.5 hrs by microbeta scintillation counting method. In kind it is cell-based. In short, it runs like this:
(§1)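 Xenopus oocytes expressing PfCRT Dd2 and non-expressing oocytes, stored at 16–18 °C in OR2+ buffer (pH 7.8), assayed 3-4 days post-injection. [3H]CQ (0.25 µM) influx measured over 1.5 h at 27.5 °C in pH 5.5 medium (96 mM NaCl, 10 mM MES/Tris) with 15 µM unlabeled CQ, scintillation counting. PfCRT-mediated transport = uptake in expressing minus non-expressing oocytes.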

The target of data set [4] is T2, Chloroquine resistance transporter (Plasmodium falciparum, UniProt Q9N623).
T2 sequence (Q9N623 whole entry): T1 sequence (whole entry)
The data set is described as follows: Inhibition of Plasmodium falciparum Dd2 CRT expressed in Xenopus laevis oocyte assessed as inhibition of [3H]-CQ transport incubated for 1.5 hrs by microbeta scintillation counting method. In kind it is cell-based. In short, it runs like this: as §1

The test system of data set [5] is Plasmodium berghei. The data set is described as follows: Antimalarial activity against liver stage Plasmodium berghei PbmCherryhsp70 sporozoites infected in human HepG2 cells assessed as reduction in parasite number at 8 uM incubated for 24 hrs followed by removal of media and supplemented with fresh media and further incubated for 24 hrs […] relative to control. Format: functional. In short, it runs like this:
(§2)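 HepG2 cells (60000/well, seeded day before) infected 2 h with 20'000 PbmCherry_hsp70 sporozoites from An. stephensi salivary glands, then detached, pooled and treated from 2 hpi at graded concentrations with DMSO control. Medium changed 24 hpi; fixed 4% PFA at 48 hpi. Parasite number and size from mCherry signal by automated microscopy; 6 replicates; host growth checked by phase contrast; one-way ANOVA with Dunnett.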

The subject of data set [6] is Plasmodium berghei. The experiment in a line: Antimalarial activity against liver stage Plasmodium berghei PbmCherryhsp70 sporozoites infected in human HepG2 cells assessed as reduction in parasite size at 2 uM incubated for 24 hrs followed by removal of media and supplemented with fresh media and further incubated for 24 hrs […]. In kind it is functional, organism-based. In short, it runs like this:
as §2

The nature of data set [7]: Cytotoxicity against mouse NIH/3T3 cells assessed as reduction in cell viability incubated for 24 hrs by neutral red dye uptake assay. Format: cell-based, NIH3T3. In short, it runs like this: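 NIH3T3 cells, 5 × 10^4/well, cultured 24 h at 37 °C, 5% CO2, then exposed 24 h to compounds in DMSO at 8–160 µM; medium alone as negative control. Viability by Neutral Red uptake (3 h at 37 °C), dye extracted in acetic acid/ethanol, absorbance 540 nm. Three experiments, six replicates per concentration.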

Data set [8] relates to Plasmodium berghei. The experiment in a line: Antimalarial activity against in Plasmodium berghei ANKA strain GFP-con infected in Balb/c mouse assessed as blocked of transmission activity to Anopheles stephensi by measuring reduction in […] in mosquito at 10 micromol/kg, ip treated first dose 3 days post infection and female mosquitos feed blood meal on day 4 after 1.5 hrs of dosing by direct exposure and measured on day 8 by fluorescence microscopic analysis (reference value: 357). In kind it is functional. As to conditions: dose 10 µmol/kg; time 3 day. In short, it runs like this: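 P. berghei ANKA GFP-con, i.p. 10^7 infected RBC into 8–10-week BALB/c mice; on day 3 mice with ~5% parasitemia and gametocytes randomised, 3 per group. Dosed i.p. 10 µmol/kg on afternoon of day 3 and again day 4, 1.5 h before 1 h feed by ~150 female An. stephensi. Day 8: fluorescent midgut oocysts counted in 20–30 mosquitoes; triplicate cages; PBS control; two-tailed t-test.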

For `Clc1ccc(C(Nc2ccnc3cc(Cl)ccc23)c2ccc(CN3CCN(Cc4ccc(C(Nc5ccnc6cc(Cl)ccc56)c5cccc(Cl)c5)cc4)CC3)cc2)cc1` (centres undefined), the IC50 was found to be 595 nM in data set [1], 460 nM in data set [2] and 15.6 µM in data set [4]. The inhibition result in data set [3] is “Active”.

On to `Clc1ccc(C(Nc2ccnc3cc(Cl)ccc23)c2ccc(CCN3CCCC3)cc2)cc1` (centres undefined), for which the values for the IC50 in data set [1] and in data set [2] were 19 nM and 27 nM, respectively. For the same compound, the inhibition entry in data set [3] is “inactive”.

As to `COc1cc(NC(C)CCCN)c2ncccc2c1` (centres undefined) [PRIMAQUINE], the IC50 in data set [1] came to 5700 nM; in data set [2] it was 4400 nM. In addition, in data set [5], the inhibition at 8 µM was 50%. Also, the inhibition result in data set [6] is “Active”.

In the case of `OC(c1ccc(Cl)cc1)c1ccc(CN2CCNCC2)cc1` (centres undefined), the IC50 in data set [1] was above 15000 nM; in data set [2], 11000 nM. Besides, in data set [3], the inhibition came out at 22%.

As for `Clc1cccc(C(Nc2ccnc3cc(Cl)ccc23)c2ccc(CCN3CCCC3)cc2)c1` (centres undefined), the concentration for half-maximal inhibition (IC50) was 23 nM in data set [1] and 22 nM in data set [2]. Besides, in data set [3], the inhibition entry was “inactive”.

Turning to `Oc1cccc(C(Nc2ccnc3cc(Cl)ccc23)c2ccc(CN3CCNCC3)cc2)c1` (centres undefined), the IC50 came to 179 nM in data set [1] and 475 nM in data set [2]. Also, the inhibition result in data set [3] is “inactive”.

For the compound `Clc1ccc2c(NC(c3ccc(CN4CCNCC4)cc3)c3cccc(OCCOc4cccc(C(Nc5ccnc6cc(Cl)ccc56)c5ccc(CN6CCNCC6)cc5)c4)c3)ccnc2c1` (centres undefined), the inhibition result in data set [3] is “Active”.

As for `O=C(c1ccc(Cl)cc1)c1ccc(CN2CCNCC2)cc1`, the IC50 was above 15000 nM in data set [1] and 8600 nM in data set [2]. The inhibition in data set [3] is 22%.

For the compound `Clc1ccc(C(Nc2ccnc3cc(Cl)ccc23)c2ccc(CN3CCCCC3)cc2)cc1` (centres undefined), the half-maximal inhibitory concentration (IC50) came out at 65 nM in data set [1] and 69 nM in data set [2]. Besides, in data set [3], the inhibition entry is “inactive”.

On to `Clc1cccc(C(Nc2ccnc3cc(Cl)ccc23)c2ccc(CN3CCCCC3)cc2)c1` (centres undefined), for which the values for the half-inhibitory concentration (IC50) in data set [1] and in data set [2] were 84 nM and 88 nM, respectively. In data set [3], the inhibition result is “inactive”.

With `COc1cc(NC(c2ccc(CN3CCNCC3)cc2)c2cccc(Cl)c2)c2ncccc2c1` (centres undefined), the IC50 is 2800 nM in data set [1], 2300 nM in data set [2] and 64 µM in data set [4]. In addition, the inhibition in data set [3] is 65%. Also, the 50% cytotoxic concentration (CC50) at 24 h in data set [7] is 19 µM. For the same compound, in data set [8], the Activity worked out at 454.

As for `COc1cccc(C(Nc2ccnc3cc(Cl)ccc23)c2ccc(CN3CCNCC3)cc2)c1` (centres undefined), the 50% inhibitory concentration (IC50) in data set [1] worked out at 40 nM; in data set [2] it was 75 nM. In addition, in data set [3], the inhibition result is “Active”.

Take `Clc1ccc(C(c2ccc(CN3CCNCC3)cc2)c2ccnc3cc(Cl)ccc23)cc1` (centres undefined): the IC50 in data set [1] turned out to be 3700 nM; in data set [2], 2700 nM. In addition, the inhibition result in data set [3] is “inactive”.

Consider `COc1cc(NC(c2ccc(CN3CCNCC3)cc2)c2cccc(Cl)c2)n2nc(C)nc2n1` (centres undefined), for which the half-inhibitory concentration (IC50) is 3700 nM in data set [1], 920 nM in data set [2] and 12.5 µM in data set [4]. The inhibition in data set [3] came to 98%. For the same compound, the CC50 at 24 h in data set [7] was below 3.5 µM.

`COc1cc(NC(c2ccc(CN3CCCC3)cc2)c2cccc(Cl)c2)c2ncccc2c1` (centres undefined): the values for the IC50 in data set [1], in data set [2] and in data set [4] were 4500 nM, 3700 nM and 55 µM, respectively. In addition, the inhibition in data set [3] was determined as 65%. Further, the CC50 at 24 h in data set [7] is 28 µM. In data set [8], the Activity stood at 491.

Consider `OC(c1ccc(Cl)cc1)c1ccc(CCN2CCCC2)cc1` (centres undefined), for which the IC50 in data set [1] and in data set [2] was above 15000 nM each time. Besides, in data set [3], the inhibition worked out at 22%.

In the case of `OC(c1ccc(Cl)cc1)(c1ccc(CN2CCNCC2)cc1)c1ccnc2cc(Cl)ccc12` (centres undefined), the IC50 in data set [1] and in data set [2] was 2000 nM throughout. In addition, the inhibition result in data set [3] was “inactive”.

Usually IC50 stands for the concentration that gives 50% inhibition. Broadly, the inhibition is the drop in the measured response relative to a control, in per cent. As a reminder, the CC50 is the concentration giving 50% cytotoxicity.
